Activity calls are given as the source filed them. No cut-off for these calls is given here.
How the values were obtained:
[1] = target: T1, 1-deoxy-D-xylulose 5-phosphate reductoisomerase (Mycobacterium tuberculosis, UniProt P9WNS1); assay: Inhibition of Mycobacterium tuberculosis DXR using DXP as substrate preincubated for 10 mins followed by NADPH addition and measured after 5 mins by spectrophotometric assay
T1 sequence (P9WNS1 whole entry): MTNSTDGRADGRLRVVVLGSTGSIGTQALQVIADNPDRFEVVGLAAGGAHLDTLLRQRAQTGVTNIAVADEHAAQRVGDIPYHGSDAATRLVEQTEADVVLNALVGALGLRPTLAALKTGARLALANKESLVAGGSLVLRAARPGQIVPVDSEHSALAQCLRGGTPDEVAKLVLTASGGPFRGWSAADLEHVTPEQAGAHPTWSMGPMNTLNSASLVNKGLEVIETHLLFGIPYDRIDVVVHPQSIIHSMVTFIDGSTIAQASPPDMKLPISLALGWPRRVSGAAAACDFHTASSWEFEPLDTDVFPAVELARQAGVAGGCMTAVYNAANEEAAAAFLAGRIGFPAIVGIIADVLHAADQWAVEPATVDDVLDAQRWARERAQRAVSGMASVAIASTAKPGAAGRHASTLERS

[2] = target: T2, 1-deoxy-D-xylulose 5-phosphate reductoisomerase, apicoplastic (Plasmodium falciparum (isolate 3D7), UniProt Q8IKG4); assay: Inhibition of Plasmodium falciparum DXR
T2 sequence (Q8IKG4 whole entry): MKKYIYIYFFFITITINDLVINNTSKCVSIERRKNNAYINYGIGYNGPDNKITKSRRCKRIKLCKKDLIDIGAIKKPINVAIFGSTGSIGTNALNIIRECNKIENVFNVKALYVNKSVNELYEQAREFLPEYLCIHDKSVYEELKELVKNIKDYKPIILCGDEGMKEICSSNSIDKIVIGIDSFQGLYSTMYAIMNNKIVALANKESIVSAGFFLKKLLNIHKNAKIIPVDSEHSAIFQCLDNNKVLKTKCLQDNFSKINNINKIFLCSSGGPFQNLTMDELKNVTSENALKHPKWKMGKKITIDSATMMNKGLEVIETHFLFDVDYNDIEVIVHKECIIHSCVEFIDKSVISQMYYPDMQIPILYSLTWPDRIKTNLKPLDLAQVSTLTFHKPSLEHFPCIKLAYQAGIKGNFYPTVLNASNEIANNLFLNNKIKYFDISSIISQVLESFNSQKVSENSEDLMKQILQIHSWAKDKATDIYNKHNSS

[3] = tested on: Mycobacterium tuberculosis; assay: Antibacterial activity against Mycobacterium tuberculosis H37Rv assessed as reduction in bacterial growth; assay type: functional
[4] = target: T3, 1-deoxy-D-xylulose 5-phosphate reductoisomerase, apicoplastic (Plasmodium falciparum (isolate 3D7)) (UniProt Q8IKG4); assay: Inhibition of Plasmodium falciparum DXR expressed in Escherichia coli BL21 CodonPlus (DE3)-RIL cells using DOXP as substrate at 100 uM in presence of NADPH by UV-visible spectrophotometry relative to control
T3 sequence (whole entry): T2 sequence (Q8IKG4 whole entry)
Procedure, shortened: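 PfDXR single-point test at 100 µM inhibitor. Conditions: 0.86 µM IMAC-purified enzyme, 100 mM Tris pH 7.8, 25 mM MgCl2, 150 µM NADPH, 37 °C. Reaction was started with 144 µM DOXP, and NADPH oxidation was monitored at 340 nm. Percent remaining activity was reported; technical duplicates.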

[5] = tested on: Plasmodium falciparum; assay: Antiplasmodial activity against Plasmodium falciparum E1-C12 harboring with had1 mutation assessed as reduction in parasite growth by measuring DNA content after 3 days by PicoGreen staining based FLUOstar omega microplate reader analysis; assay type: functional, organism-based; conditions: time 3.0 day
Procedure, shortened: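 E1-C12 (had1) parasites, asynchronous, at 2% hematocrit in RPMI-1640/0.5% Albumax with hypoxanthine, under 5% O2/5% CO2/90% N2 at 37 °C. Started at 0.5% parasitemia and dosed at 1.2 nM–492.4 µM. After 3 days, DNA was stained with PicoGreen (ex 485/em 528). IC50 came from a 4-parameter fit; technical duplicates, biological triplicates.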

[6] = Cytotoxicity against human HepG2 cells assessed as reduction in cell viability after 24 hrs by Cell Titer Glo assay; assay type: toxicity, cell-based
Procedure, shortened: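 HepG2 cells in DMEM with 4 mM L-glutamine and 4.5 g/L glucose, trypsinized and plated from a 4×10^5 cells/mL suspension. Compounds were tested as two-fold dilutions from 100 to 0.1 µg/mL, with a DMSO-only control, in duplicate. After 24 h at 37 °C, 5% CO2, CellTiter-Glo luminescence was read after 20 min in the dark.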

[7] = tested on: Mycobacterium tuberculosis; assay: Antibacterial activity against Mycobacterium tuberculosis H37Rv assessed as reduction in bacterial growth incubated for 2 weeks by macroscopic plate reader analysis; assay type: functional; conditions: 336 h
Procedure, shortened: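 H37Rv grown in 7H9 broth with 0.08% NaCl, 0.4% glucose, 0.05% casitone and 0.05% tyloxapol, then diluted 1:500. Compounds were made as 20 mg/mL DMSO stocks and run as eleven 2-fold serial dilutions. Plates were held 2 weeks at 37 °C and MIC99 was read macroscopically. Three independent measurements.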

[8] = tested on: Plasmodium falciparum; assay: Antiplasmodial activity against Plasmodium falciparum E1-C12 harboring with had1 mutation assessed as reduction in parasite growth by measuring DNA content after 3 days in presence of IPP by PicoGreen staining based FLUOstar omega microplate reader analysis; assay type: functional, organism-based; conditions: time 3.0 day
Procedure, shortened: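 IPP rescue in had1 E1-C12 parasites: 125 µM IPP was present for the whole assay. Cultures at 2% hematocrit in Albumax-supplemented RPMI, 5% O2/5% CO2, 37 °C, started at 0.5% parasitemia. Inhibitors were dosed at 1.2 nM–492.4 µM, and growth was read after 3 days by PicoGreen fluorescence. 4-parameter fit; duplicate wells, biological triplicates.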

[9] = target: T1, 1-deoxy-D-xylulose 5-phosphate reductoisomerase; assay: Inhibition of Mycobacterium tuberculosis DXR expressed in Escherichia coli BL21 CodonPlus (DE3)-RIL cells using DOXP as substrate in presence of NADPH by UV-visible spectrophotometry
[10] = tested on: Plasmodium falciparum; assay: Antiplasmodial activity against Plasmodium falciparum 3D7 assessed as reduction in parasite growth by measuring DNA content after 3 days by PicoGreen staining based FLUOstar omega microplate reader analysis; assay type: functional, organism-based; conditions: 3D7, 72 h
Procedure, shortened: (§1)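 Asynchronous cultures in 2% hematocrit, RPMI-1640 complete medium with 0.5% Albumax, under 5% O2/5% CO2/90% N2 at 37 °C. Diluted to 0.5% parasitemia, inhibitors 1.2 nM to 492.4 µM added at start. Growth read after 3 days as DNA content by PicoGreen fluorescence (485/528 nm). IC50 from 4-parameter nonlinear regression; technical duplicate, biological triplicate.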

[11] = target: T4, 1-deoxy-D-xylulose 5-phosphate reductoisomerase (Mycobacterium tuberculosis) (UniProt P9WNS1); assay: Inhibition of Mycobacterium tuberculosis DXR expressed in Escherichia coli BL21 CodonPlus (DE3)-RIL cells using DOXP as substrate at 100 uM in presence of NADPH by UV-visible spectrophotometry relative to control
T4 sequence (whole entry): T1 sequence (P9WNS1 whole entry)
Procedure, shortened: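 Recombinant MtbDXR (pET101/D-TOPO in E. coli BL21 CodonPlus (DE3)-RIL, IMAC-purified) at 0.89 µM in 100 mM MES pH 6.5, 25 mM MgCl2, 150 µM NADPH, 47 µM DOXP, 37 °C. Inhibitor was tested at a single 100 µM. NADPH oxidation was followed at 340 nm, and percent remaining activity was reported. Technical duplicates.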

[12] = target: T2, 1-deoxy-D-xylulose 5-phosphate reductoisomerase, apicoplastic; assay: Inhibition of Plasmodium falciparum DXR expressed in Escherichia coli BL21 CodonPlus (DE3)-RIL cells using DOXP as substrate in presence of NADPH by UV-visible spectrophotometry
[13] = tested on: Plasmodium falciparum; assay: Antiplasmodial activity against Plasmodium falciparum; assay type: functional, organism-based; procedure, shortened: as §1

Row | SMILES | IC50 [1] [nM] | IC50 [2] [nM] | MIC [3] [µg/mL] | inhibition [4] [%] | Activity [5] | IC50 at 24 h [6] [nM] | MIC [7] [µM] | Activity [8] | IC50 [9] [nM] | IC50 [10] [nM] | inhibition [11] [%] | IC50 [12] [nM] | IC50 [13] [nM]
1 | CC(=O)N(O)CCCP(=O)(O)O [FR-900098] | 2910 | 22 | > 500 |  |  |  |  |  |  |  |  |  | 
2 | CC(=O)N(CCC(c1ccc(Cl)c(Cl)c1)P(=O)(O)O)OC(C)c1ccc(F)cc1 (stereo not drawn) |  |  |  | > 90 | Active | > 200000 | > 200 | inactive | 4780 | 2420 | > 90 | 470 | 
3 | O=CN(O)CCCP(=O)(O)O [FOSMIDOMYCIN] |  |  | > 500 |  |  |  |  |  |  |  |  |  | 1020
4 | COc1ccc(C(C)ON(CCC(c2ccc(Cl)c(Cl)c2)P(=O)(O)O)C(C)=O)cc1 (stereo not drawn) |  |  |  | > 90 | Active | > 200000 | > 98 | inactive | 780 | 300 | > 90 | 110 | 
